About 50 (0.08%) of roughly 62,000 compounds were called active.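 How the source made its calls: active means inhibition above 30% in each of the two pooled mixtures holding the compound, so the lower value exceeds 30%; inactive means the rest.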 What follows is part of a selection rich in actives, with near analogues and random picks from the rest.
Assay: alternative complement pathway inhibitors, primary screen, biochemical, ELISA, human serum, orthogonally pooled compounds (AID 1235);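 further: 0% = serum in Mg-EGTA without compound and 100% = EDTA serum blank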
Details: LPS-coated ELISA, C3 deposition, tested in compound mixtures, at 5 µM, hits give high values
Outline: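 Medium: diluted human serum in Mg2+-EGTA GVB++. Assay system: human serum complement alternative pathway, C3 deposition onto LPS. Also added: Plate-bound LPS. Technique: Anti-C3 ELISA, OD 450 nm. Measure: percent inhibition. Incubation: 1 h at 37 °C. Dosing: 5 µM each compound, pools of ten, 50 µM per pool.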

inhibition, inactive:
Cc1nn(Cc2ccc(Cl)c(Cl)c2)c(C)c1NC(=O)c1cc(C2CC2)on1 14.3%
CCOc1ccc(NC(=O)CC2NCCNC2=O)cc1 (stereo not given) 2.46%
CCOC(=O)c1cc2sccc2n1Cc1ccc(C#N)cc1 8.71%
Cc1c(C(=O)N2CC(C)OC(C)C2)sc2nc(-c3ccccc3)cn12 (stereo not given) 11%
COc1ccc(OC)c(S(=O)(=O)Nc2ccccc2F)c1 6.16%
Cc1ccc(NC(=O)CCNS(=O)(=O)c2ccc3c(c2)oc(=O)n3C)cc1C 15.7%
CCCOc1ccccc1-c1nc(SCCC(=O)O)n[nH]1 24%
CCS(=O)(=O)N1CCCC(C(=O)NCc2ccc(C)cc2)C1 (stereo not given) 13.3%
Cc1nc2ncnn2c(C)c1CCC(=O)N1CCN(C(=O)c2ccco2)CC1 1.46%
O=C1CC2(CCCCC2)Oc2ccc(OCC(=O)N3CCOCC3)cc21 9.94%
O=C(OCc1cc2ccccc2[nH]c1=O)c1cccnc1 1.83%
Cc1noc(C)c1CSc1nnc2ccc3ccccc3n12 9.95%
COc1cccc(Oc2ccc(N)cc2)c1 5.52%
COc1ccccc1CNCc1cccs1 -3.09%
CC1CCCN(C(=O)Cn2c(=O)oc3ccccc32)C1 (stereo not given) -0.77%
CCOCCCNC(=O)Cc1cc(=O)[nH]c(=O)[nH]1 26.3%
CCOC(=O)Cn1c(=O)oc2cc(S(=O)(=O)NCC3CCCO3)ccc21 (stereo not given) 15%
COCCn1nnnc1C(c1ccccc1Cl)N1CCN(c2ccccc2OC)CC1 (stereo not given) 9.52%
O=C1OC(NC(=O)c2ccccc2)C(N2CCOCC2)=C1Cl (stereo not given) 18.5%
Cc1cc(N(C)C)cc(C)[n+]1[O-] 13.5%
CCOC(=O)c1cccc(NC(=O)CCc2c(C)nc3ncnn3c2C)c1 1.8%
c1ccc(-c2cc(-c3nnc4sc(-c5ccccn5)nn34)[nH]n2)cc1 8.74%
Fc1ccccc1OCCSc1nc2ccccc2o1 -8.88%
O=C(O)C1CC(=O)N(Cc2cccnc2)C1 (stereo not given) 15.1%
Cc1cccc(N(CC(O)CN(C)C)S(=O)(=O)c2ccccc2)c1 (stereo not given) -22.7%
Cc1csc(NC(=O)C2CCCN2C(=O)OCC(C)C)n1 (stereo not given) -7.74%
CCOC(=O)c1oc2ccccc2c1NC(=O)c1cccs1 0.31%
Cc1cc(C)c(C#N)c(SCS(=O)c2ccc(C(C)(C)C)cc2)n1 (stereo not given) 4.51%
Cc1ccc(-c2nnn(CC(=O)N(CCO)C(C(=O)NC(C)(C)C)c3ccncc3)n2)cc1 (stereo not given) 9.36%
COc1ccc(OC)c(NC(=O)CC(Cc2ccccc2OC)C(=O)O)c1 (stereo not given) 6.63%
COc1cc(OC)cc(C(=O)NCCSCc2ccco2)c1 4.01%
OC(COc1ccccc1)Cn1cc(Br)cn1 (stereo not given) 3.79%
Cc1nc2nc(CSc3nc4ccccc4s3)cc(=O)n2[nH]1 8.57%
Cc1ccc(OS(=O)Nc2cccc3nccnc23)cc1 (stereo not given) 10%
COc1ccccc1CNC(=O)C1CCCN(S(=O)(=O)c2cccc3cccnc23)C1 (stereo not given) 5.61%
Cc1c(C(=O)N2CCCc3ccccc32)sc2nc(-c3ccccc3)cn12 16%
S=C1SCN(CCN2CCOCC2)CN1Cc1ccccc1 16%
O=C(CSc1nnc(-c2cccs2)n1-c1ccccc1)N1CCN(C(=O)c2ccco2)CC1 13.8%
CC1(C)C(=O)C2(CCCCC2)C(=O)OC1c1cccs1 (stereo not given) 15.8%
CCOc1ccc(OCC)c(NC(=O)C2CCN(S(=O)(=O)c3c(C)noc3C)CC2)c1 4.52%
CC(C)(C)NC(=O)C(c1ccncc1)N(C(=O)CNC(=O)c1ccco1)c1ccc2c(c1)OCO2 (stereo not given) 4.9%
Cc1ccc(-c2nc(CS(=O)CC(=O)NC3CCCC3)c(C)o2)cc1 (stereo not given) 10.5%
Cc1nn(C(=O)c2ccoc2C)c(N)c1-c1ccccc1 10.4%
COc1ccc(-c2nc3n(c2Br)CCC3)cc1 7.42%
COc1ccc(-c2noc(-c3cccc(OC)c3OC)n2)cc1OC 21.6%
